Experimental data collected from several papers.
Protocols differ between the studies behind these lines.
Target: High affinity nerve growth factor receptor (NTRK1, Homo sapiens, UniProt P04629)

| SMILES | test | conditions | remaining binding |
| --- | --- | --- | --- |
| N#Cc1ccccc1CSc1nnc2c(n1)[nH]c1ccccc12 | binding, competition with immobilised ligand | 10 µM | 98% |
| O=C(NCCCN1CCOCC1)c1ccc(Nc2nccc(-c3cc4ccccc4s3)n2)cc1 | binding, competition with immobilised ligand | 1 µM | 19% |
| CN1CCN(c2ccc(Nc3nccc(-c4ccccc4)n3)cc2C(F)(F)F)CC1 | binding | 10 µM | 9.2% |
| CN(C)c1nccc(-c2cnc3ncccn23)n1 | binding | 1 µM | 72% |
| c1cncc(-c2cccc(Nc3nccc(NC4CCCCC4)n3)c2)c1 | binding, competition with immobilised ligand | 10 µM | 5.3% |
| O=C(NCCCN1CCOCC1)c1ccc(Nc2ncc(Cl)c(-c3ccc(Cl)s3)n2)cc1 | binding, competition with immobilised ligand | 1 µM | 17% |
| COc1cnc(Nc2cccc(S(N)(=O)=O)c2)nc1N1CCN(c2ccccc2)CC1 | binding, competition with immobilised ligand | 1 µM | 58% |
| CC(C)(C)c1ccc(-c2nc(CBr)nn2-c2cccc(O)c2)cc1 | cell-free assay, competition with immobilised ligand | 10 µM | 71% |
| NS(=O)(=O)c1cc(NC(=O)Cc2ccccc2)ccc1Oc1cccc(Cl)c1 | cell-free assay, competition with immobilised ligand | 1 µM | 73% |
| O=C(NCC1CCOCC1)c1n[nH]cc1NC(=O)c1c(F)cccc1F | binding, competition with immobilised ligand | 1 µM | 100% |
| CC1CCCN1c1nccc(-c2cnn3ncccc23)n1 (stereo not drawn) | binding | 1 µM | 87% |
| Nc1c(C(=O)NCc2ccc(C(=O)NCCCC3CCCCC3)cc2)cnn1-c1ccccc1 | cell-free assay, competition with immobilised ligand | 0.1 µM | 100% |
| C[C@H]1CCN(c2nccc(-c3cnn4ncccc34)n2)C1 | binding | 1 µM | 68% |
| O=C(c1ccc(Nc2ncc(Cl)c(-c3cc4ccccc4s3)n2)cc1)N1CCC(N2CCCC2)CC1 | binding, competition with immobilised ligand | 1 µM | 1.4% |
| O=S(=O)(NC1CCC(c2cc(F)ccc2F)(S(=O)(=O)c2ccc(Cl)cc2)CC1)C(F)(F)F (stereo not drawn) | cell-free assay, competition with immobilised ligand | 1 µM | 76% |
| c1cnn2ncc(-c3ccnc(N4CCC45COC5)n3)c2c1 | binding | 1 µM | 53% |
| CN(c1ccnc(CNc2nc(Nc3ccc4c(c3)CC(=O)N4)ncc2C(F)(F)F)n1)S(C)(=O)=O | cell-free assay, competition with immobilised ligand | 1 µM | 10% |
| CN(CCCC(F)(F)F)c1nccc(-c2cnn3ncccc23)n1 | binding | 1 µM | 100% |
| O=C(NCCCC1CCCCC1)c1ccc(CNC(=O)c2cnn(-c3ccccc3)c2C(F)(F)F)cc1 | cell-free assay, competition with immobilised ligand | 0.1 µM | 100% |
| COc1ncc2cc3ccccc3nc2c1C#N | cell-free assay, competition with immobilised ligand | 5 µM | 100% |
| Cn1cc(Cl)c2c(Oc3c(F)cc(Nc4cc(Cl)nc(N)n4)cc3F)ccnc21 | cell-free assay, competition with immobilised ligand | 0.1 µM | 74% |
| N[C@@H]1CCN(c2nccc(-c3cnn4ncccc34)n2)C1 | binding | 1 µM | 93% |
| Cc1cc(-n2nc(Cc3cc(F)cc(C(F)(F)F)c3)nc2C)ccc1C(N)=O | cell-free assay, competition with immobilised ligand | 1 µM | 97% |
| COc1cnc(Nc2cccc(S(N)(=O)=O)c2)nc1N1CCN(c2ccccc2)C(=O)C1 | binding, competition with immobilised ligand | 1 µM | 100% |
